Assay results pooled from the literature.
Each line is one published result; the experiments were not run side by side.

| Compound | system | setting | quantity | result |
| --- | --- | --- | --- | --- |
| CC=Cc1ccc(O)c(OC)c1 | mouse, brain | intranasal, 100 mg/kg | Tmax | 5 min |
| CC(C)(O)c1cn(-c2ccc(-c3cc(F)c(CO)c(S(C)(=O)=O)c3)cc2F)c(C(C)(C)c2c(Cl)cccc2Cl)n1 | male cynomolgus monkey, plasma | intravenous, 1 mg/kg, single dose | Vd | 2.9 L/kg |
| COc1cc(C(=O)NC2CCN(C)CC2)c(F)cc1Nc1ncc(C(F)(F)F)c(Oc2cccc3c2C(=O)N(C)C3)n1 | human, plasma | oral, 300 mg, single dose, patients | Cmax | 4.54 µM |
| CC(C)(C)c1ccc(O)c(CN(Cc2cc(C(C)(C)C)ccc2O)C2CCC(NC(N)=O)CC2)c1 (centres unmarked) | male C57BL/6 mouse, brain | intraperitoneal, 5 mg/kg, single dose | Tmax | 30 min |
| CC(C)(O)c1cn(-c2ccc(-c3cccc(S(C)(=O)=O)c3)cc2)c(C(C)(C)c2ccccc2Cl)n1 | male cynomolgus monkey, plasma | oral, 3 mg/kg, single dose | bioavailability | 73% |
| CCc1nc2c(C)cc(N3CCN(CC(=O)N4CC(O)C4)CC3)cn2c1N(C)c1nc(-c2ccc(F)cc2)c(C#N)s1 | human, plasma | intravenous, 0.1 mg, single dose, fasted, healthy volunteers | Cmax | 9.37 ng/mL |
| CCc1ccc(Cc2cc([C@@H]3O[C@H](CO)[C@@H](O)[C@H](O)[C@H]3O)cc3c2CCC3)cc1 | male C57BL/6 mouse, plasma | oral, 0.3 mg/kg | Tmax | 30 min |
| Nc1cc(N2CCCCC2)nc(N)[n+]1[O-] | Caco-2 | 10 µM, 2 h, pH 7.4 | efflux ratio | 1.72 |
| CC(C)(O)c1cn(-c2ccc(-c3cc(F)c(CO)c(S(C)(=O)=O)c3)cc2)c(C(C)(C)c2cccc(F)c2Cl)n1 | male cynomolgus monkey, plasma | intravenous, 1 mg/kg, single dose | Vd | 3.2 L/kg |
| Cc1nc2ccc(F)cc2n1-c1nc(N)c(F)c(Nc2ccc(C(F)(F)F)cc2)n1 | cynomolgus monkey, plasma | oral, 2 mg/kg | bioavailability | 66% |
| COc1ccc(C(O)COc2ccc(-c3csc(-c4ccc(OCC(O)c5ccc(OC)c(OC)c5)cc4)n3)cc2)cc1OC (centres unmarked) | C57BL/6 mouse, plasma | oral, 30 mg/kg | Tmax | 60 min |
| C=CC(=O)N1CC2CC(n3nc(-c4ccc(C(=O)Nc5ccccn5)cc4)c4c(N)ncnc43)CC2C1 (centres unmarked) | SCID mouse, plasma | oral, 5 mg/kg | Tmax | 60 min |
| CO[C@H]1CC[C@H](N2C(=O)CNc3ncc(-c4ccc(C(C)(C)O)nc4)nc32)CC1 | human, plasma | oral, 30 mg, multiple doses, patients | Cmax | 293 ng/mL |
| CS(=O)(=O)CCNCc1ccc(-c2ccc3ncnc(Nc4ccc(OCc5cccc(F)c5)c(Cl)c4)c3c2)o1 | nude mouse, plasma | oral, 100 mg/kg, single dose | Tmax | 120 min |
